CYP2C9 inh = blocks human cytochrome P450 2C9; P11712; CYP2C9 Supersomes, luciferin-H conversion, luminescence; inhibition, % at 5 µM; hit rate 20% among 96,000; AID 777;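 active = blocking of liver enzyme CYP2C9 beyond about 50% at 5 µM, limit read from the data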
Cav32 inh = human Cav3.2 channel inhibition, primary screen; O95180; Cav3.2-expressing cells, Fluo-4 calcium fluorescence FDSS; active compounds read low; B-score at 10 µM; hit rate 4% among 100,000;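 active = single-dose well whose peak fluorescence ratio is a statistical outlier from its plate by either plate-standardised score or position-corrected B-score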
CYP2C19 inh = blocks human cytochrome P450 2C19 | inhibition, % at 5 µM | P33261 | CYP2C19 Supersomes, luciferin-H EGE luminescence, 30 min | hit rate 21% among 96,000;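 active = CYP2C19 inhibition above a set limit at 5 µM in the primary screen, cut at about 50% in these data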;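 also: plate controls were negative control wells for no effect and 2.5 mM tranylcypromine positive control for full effect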
CYP2C9 activ = activators of human CYP2C9. recombinant CYP2C9, luciferin-H conversion, luminescence; active compounds read high; factor 1 = untreated enzyme, 0 = blocked. activation factor at 5 µM. hit rate 1.4% among 96,000. AID 1024;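 active = activation factor of 2 or more for CYP2C9 at a 5 µM dose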;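 also: 0 = sulfaphenazole-blocked wells and 1 = vehicle-only wells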
CYP2C19 activ = cytochrome P450 2C19 (human) activation. recombinant CYP2C19, luciferin-H EGE luminescence; active compounds read high; 0 = fully inhibited enzyme, 1 = untreated enzyme. activation factor at 5 µM. 96,000 tested, under 10 active. AID 1025;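 active = activation factor of at least 2 at 5 µM in the primary screen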;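 also: 0 = wells with 2.5 mM tranylcypromine and 1 = vehicle-only wells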
Rev-RRE block = disrupts HIV-1 Rev binding to RRE RNA; AID 704; P05866; Rev peptide-RRE RNA binding, FRET; hit rate 0.79% among 97,000; inhibition, % at 8 µM;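 active = inhibition above the screen-wide mean plus 3 SD, cut at about 35% in these data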;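 also: 0% = median DMSO wells and 100% = median Neomycin B control wells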
Target sequence (P05866 whole entry, looked up): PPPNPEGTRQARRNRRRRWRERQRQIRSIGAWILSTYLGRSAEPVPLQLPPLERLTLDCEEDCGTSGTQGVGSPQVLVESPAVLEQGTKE
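Assay system: labelled RRE RNA duplex and labelled Rev peptide / Medium: HEPES pH 7.5 salt buffer with EDTA / Reagent: labelled Rev peptide / Schedule: 5 + 15 min at 25 °C / Signal: FRET, excitation 480 nm, emission 540 nm donor and 671 nm acceptor / Benchmarks: DMSO and neomycin B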
The depositor's hits bear a star; · = not tested or not shown; [ ] = another dose, or the depositor's remark. Shown are actives, neighbours in structure and some others; about 27% of the full set was active somewhere.

SMILES	CYP2C9 inh	Cav32 inh	CYP2C19 inh	CYP2C9 activ	CYP2C19 activ	Rev-RRE block
CN(c1ccc(C(=O)Nc2ccccc2C(=O)N2CCOCC2)cc1)S(C)(=O)=O	·	0.78	·	·	·	5.6
CCOC(=O)C(CC)Sc1nc(-c2ccc(OC)cc2)nc2c1c(=O)n(C)c(=O)n2C (stereo not given)	·	·	·	·	·	6.0
OCC12COC(c3ccccc3)N1C(c1ccccc1)OC2 (stereo not given)	46.6	0.00796	69.4*	0.5	0.3	4.8
COc1ccc2oc(=O)c(C(=O)N3c4ccccc4CC3C)cc2c1 (stereo not given)	67.8*	-3.58	19.5	0.3	0.8	2.5
CCCn1nnnc1-c1ccc(Cl)cc1	-0.9	0.808	21.7	1	0.8	2.7
CCNC(=O)NC1(C(=O)Nc2ccc3c(c2)OCCO3)CCCCC1	3.0	0.000471	-0.4	1	1	6.3
O=C(NCCC1=CCCCC1)C1CC(=O)N(C2CCCCCC2)C1 (stereo not given)	57.4*	0.892	51.8*	0.4	0.5	3.3
CCn1c(=O)cc(SCC(=O)NCC2CCCO2)c2ccccc21 (stereo not given)	-275.4	0.372	13.1	3.8*	0.9	0.8
O=[N+]([O-])c1ccc2nc(-c3ccccc3)n(OCc3ccc(Cl)cc3)c2c1	17.8	-4.45*	13.4	0.8	0.9	5.0
Nc1ccc2nc(-c3ccc(Cl)cc3)[nH]c2c1	47.8	·	58.7*	0.5	0.4	·
CC(=O)c1cc(C)ccc1OC(=O)c1cccc2nc(C)oc12	61.1*	0.075	57.3*	0.4	0.4	6.7
CC1CCN(C(=O)C2CCN(C(=O)c3cc4sccc4n3Cc3ccc(F)cc3)CC2)CC1	72.9*	-4.1*	31.1	0.3	0.7	0.9
Cc1onc(-c2ccccc2Cl)c1C(=O)Nc1nnc(Cc2ccc(Cl)cc2)s1	87.9*	0.843	9.5	0.1	0.9	11.9
CC(=O)c1ccc(NC(=O)C2(c3ccccc3)CCOCC2)cc1	50.4*	0.448	34.0	0.5	0.7	4.4
COc1cc(-c2nc(S(=O)(=O)c3ccc(C)cc3)c(N3CCOCC3)o2)cc(OC)c1OC	51.4*	·	32.8	0.5	0.7	3.4
COc1ccc(-c2c3c(nc4sc5c(Cl)nc(C)nc5c24)CCC3)cc1	57.9*	3.68*	-6.2	0.4	1.1	7.3
C/C(=N\NS(=O)(=O)c1ccc(Cl)cc1)c1ccc(O)cc1	77.5*	-0.955	83.0*	0.2	0.2	6.5
COc1ccc(-n2c(COc3cccc4ccccc34)nnc2SCC(=O)NCc2ccco2)cc1	55.3*	-2.58	27.8	0.4	0.7	-1.1
Cc1noc(/C=C/c2ccc(-c3ccccc3Cl)o2)c1[N+](=O)[O-]	0.8	-2.92	-18.3	1	1.2	103.5*[fluorescence artefact?]
COc1cccc(C2=CC(c3ccc(C)cc3)n3ncnc3N2)c1 (stereo not given)	27.9	-2.89	6.7	0.7	0.9	48.7*
O=C(Nc1cccnc1)c1ccccc1Oc1ccccc1	54.6*	1.09	64.1*	0.5	0.4	8.0
Nc1ccccc1OCCOCCOc1ccccc1N	-0.4	0.269	40.0	1	0.6	4.0
O=C(COC(=O)CCCNC(=O)c1ccc(Cl)cc1)NC1CC1	-11.9	0.799	-15.4	1.1	1.2	-0.4
Cc1ccc(S(=O)(=O)NCc2ccc(C(=O)N3CCN(Cc4ccccc4)CC3)cc2)cc1	30.0	-3.83	38.6	0.7	0.6	7.2
Cc1ccc(-c2nc3ccsc3c(=O)o2)cc1	31.2	-1.41	22.8	0.7	0.8	3.7
SMILES	CYP2C9 inh	Cav32 inh	CYP2C19 inh	CYP2C9 activ	CYP2C19 activ	Rev-RRE block
Clc1ccc(Sc2cc(Cl)c(-c3ccccc3)nn2)cc1	65.9*	-3.02	55.0*	0.3	0.4	10.0
Cc1ccnc2nc(C(=O)Nc3ccc(N4CCOCC4)cc3)nn12	7.0	0.892	54.2*	0.9	0.5	4.5
CNc1ccccc1-n1ccc(-c2ccccc2)n1	29.0	-1.15	71.7*	0.7	0.3	4.0
Cn1c(=O)oc2cc(S(=O)(=O)NC(Cc3ccccc3)C(=O)N3CCCCC3)ccc21 (stereo not given)	13.2	-0.493	40.4	0.9	0.6	-1.9
COC(=O)Cn1c(CN2CCN(c3ccc(F)cc3)CC2)nc2c1c(=O)n(C)c(=O)n2C	22.9	0.841	25.0	0.8	0.8	·
CCOc1ccccc1N(CC(=O)NC(C)(C)C)C(=O)Cn1nnc(-c2ccc(C)o2)n1	25.2	-0.636	32.2	0.7	0.7	3.3

Assay outcomes deposited in PubChem BioAssay by several laboratories.
